Laboratory results from ChEMBL document CHEMBL3352809, “Discovery of a Negative Allosteric Modulator of GABAB Receptors” (ACS Med Chem Lett, 2014).
Calls of active or inactive are those of the source. No cut-off for these calls is given here.

How the values were obtained:
HEK293 = experiment: Effect on ERK1/2 protein expression in HEK293 cells at 100 uM by immunoblotting; format: functional, cell-based; conditions: Homo sapiens
How it was run: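 ERK1/2 phosphorylation in HEK293 cells overexpressing GABA_B receptors (GB1 + GB2), stimulated with baclofen (100 μM) or CGP7930 (100 μM), with or without test compound at 100 μM. Data are mean SEM of three independent experiments. Significance was taken versus agonist alone.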

[1] = target: T1, GABA-B receptor (Homo sapiens) (UniProt Q9UBS5+O75899); experiment: (§1) Negative allosteric modulation of recombinant HA-tagged GB1 subunit/Flag-tagged GB2 subunit receptor (unknown origin) expressed in HEK293 cells co-expressing Gqi9 G-protein assessed as inhibition of GABA-induced IP production by liquid scintillation counting; format: cell-based
How it was run: (§2)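 IP3 formation in HEK293 cells overexpressing GABA_B receptors (GB1 + GB2) and Gq_i9 chimeric proteins. Compounds were tested at 100 μM against GABA 1 μM, with GABA dose-response curves run with or without compound. Inhibition curves were run with compound titrated in the presence of 1 μM GABA to derive IC50. Data are mean SEM of three independent experiments.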

GABA-B receptor = GABA-B receptor (Homo sapiens, UniProt O75899+Q9UBS5); experiment: as §1; format: cell-based; how it was run: as §2
GABA-B receptor, sequence (Q9UBS5 whole entry): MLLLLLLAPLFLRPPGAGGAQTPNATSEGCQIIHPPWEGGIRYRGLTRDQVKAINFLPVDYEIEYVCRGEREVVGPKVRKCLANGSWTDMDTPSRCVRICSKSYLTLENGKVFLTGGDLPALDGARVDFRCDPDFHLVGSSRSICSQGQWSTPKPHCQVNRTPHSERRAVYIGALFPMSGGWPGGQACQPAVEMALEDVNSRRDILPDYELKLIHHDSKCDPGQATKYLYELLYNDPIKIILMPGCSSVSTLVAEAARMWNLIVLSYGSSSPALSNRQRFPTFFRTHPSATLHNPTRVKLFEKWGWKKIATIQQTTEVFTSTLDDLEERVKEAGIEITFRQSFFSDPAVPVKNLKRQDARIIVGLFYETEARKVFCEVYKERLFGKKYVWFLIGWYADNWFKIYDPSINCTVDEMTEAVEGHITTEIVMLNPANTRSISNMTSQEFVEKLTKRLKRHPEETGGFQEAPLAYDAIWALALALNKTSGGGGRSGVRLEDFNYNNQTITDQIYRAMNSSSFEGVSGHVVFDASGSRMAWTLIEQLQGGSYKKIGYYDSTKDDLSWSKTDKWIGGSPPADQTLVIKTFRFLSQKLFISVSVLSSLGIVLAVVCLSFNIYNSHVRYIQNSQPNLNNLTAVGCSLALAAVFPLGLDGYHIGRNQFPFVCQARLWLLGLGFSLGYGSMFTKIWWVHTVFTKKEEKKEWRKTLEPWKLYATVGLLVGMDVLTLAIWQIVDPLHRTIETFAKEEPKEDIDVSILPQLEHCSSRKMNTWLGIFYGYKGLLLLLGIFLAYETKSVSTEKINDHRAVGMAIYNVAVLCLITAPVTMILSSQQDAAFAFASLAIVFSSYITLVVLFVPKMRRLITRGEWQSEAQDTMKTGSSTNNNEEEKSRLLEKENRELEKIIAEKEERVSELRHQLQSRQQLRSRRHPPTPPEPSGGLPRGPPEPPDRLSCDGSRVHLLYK
GABA-B receptor, sequence (O75899 whole entry): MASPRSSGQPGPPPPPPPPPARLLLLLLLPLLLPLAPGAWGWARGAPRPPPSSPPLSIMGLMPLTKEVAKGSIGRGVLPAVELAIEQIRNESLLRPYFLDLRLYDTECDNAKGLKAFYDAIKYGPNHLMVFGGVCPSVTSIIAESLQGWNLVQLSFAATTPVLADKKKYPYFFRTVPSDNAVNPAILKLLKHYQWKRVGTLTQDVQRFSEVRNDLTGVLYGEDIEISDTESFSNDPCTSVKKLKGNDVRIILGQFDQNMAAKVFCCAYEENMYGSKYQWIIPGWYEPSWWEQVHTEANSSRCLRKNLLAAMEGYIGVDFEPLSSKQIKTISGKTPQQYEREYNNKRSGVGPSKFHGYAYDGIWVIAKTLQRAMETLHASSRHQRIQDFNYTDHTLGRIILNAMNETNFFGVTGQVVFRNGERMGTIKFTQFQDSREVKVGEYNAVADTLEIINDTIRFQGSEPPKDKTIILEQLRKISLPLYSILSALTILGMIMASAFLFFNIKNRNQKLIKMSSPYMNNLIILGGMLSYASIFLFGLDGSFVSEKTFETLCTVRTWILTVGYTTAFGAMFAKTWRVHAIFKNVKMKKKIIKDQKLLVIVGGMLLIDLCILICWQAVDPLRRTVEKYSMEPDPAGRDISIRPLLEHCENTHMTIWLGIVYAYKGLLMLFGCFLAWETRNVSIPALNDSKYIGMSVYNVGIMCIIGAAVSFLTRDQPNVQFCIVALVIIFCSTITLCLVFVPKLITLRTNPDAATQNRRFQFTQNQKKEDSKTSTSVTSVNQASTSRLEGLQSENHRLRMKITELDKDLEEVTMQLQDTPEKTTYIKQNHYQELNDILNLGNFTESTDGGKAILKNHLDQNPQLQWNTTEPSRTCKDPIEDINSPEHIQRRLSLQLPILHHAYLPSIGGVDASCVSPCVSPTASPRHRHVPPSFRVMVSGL

[2] = target: T1, GABA-B receptor (Homo sapiens); experiment: Negative allosteric modulation of recombinant HA-tagged GB1 subunit/Flag-tagged GB2 subunit receptor (unknown origin) expressed in HEK293 cells co-expressing Gqi9 G-protein assessed as inhibition of GABA-induced Ca2+ release at 50 uM by fluorescence assay; format: functional, cell-based
How it was run: (§3)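 Test compound was at 50 μM. Agonists were GABA 100 μM for GABA_B and glutamate 10 μM for mGluR1, 2 and 5. Response was compared with agonist alone. Data are mean SEM of three independent experiments.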

[3] = target: Metabotropic glutamate receptor 1 (Homo sapiens) (UniProt Q13255); experiment: Negative allosteric modulation of mGluR1 (unknown origin) expressed in HEK293 cells assessed as inhibition of glutamate-induced Ca2+ release at 50 uM by fluorescence assay; format: functional, cell-based; how it was run: as §3
Metabotropic glutamate receptor 1 (Homo sapiens), sequence (Q13255 19-1194 limits assumed): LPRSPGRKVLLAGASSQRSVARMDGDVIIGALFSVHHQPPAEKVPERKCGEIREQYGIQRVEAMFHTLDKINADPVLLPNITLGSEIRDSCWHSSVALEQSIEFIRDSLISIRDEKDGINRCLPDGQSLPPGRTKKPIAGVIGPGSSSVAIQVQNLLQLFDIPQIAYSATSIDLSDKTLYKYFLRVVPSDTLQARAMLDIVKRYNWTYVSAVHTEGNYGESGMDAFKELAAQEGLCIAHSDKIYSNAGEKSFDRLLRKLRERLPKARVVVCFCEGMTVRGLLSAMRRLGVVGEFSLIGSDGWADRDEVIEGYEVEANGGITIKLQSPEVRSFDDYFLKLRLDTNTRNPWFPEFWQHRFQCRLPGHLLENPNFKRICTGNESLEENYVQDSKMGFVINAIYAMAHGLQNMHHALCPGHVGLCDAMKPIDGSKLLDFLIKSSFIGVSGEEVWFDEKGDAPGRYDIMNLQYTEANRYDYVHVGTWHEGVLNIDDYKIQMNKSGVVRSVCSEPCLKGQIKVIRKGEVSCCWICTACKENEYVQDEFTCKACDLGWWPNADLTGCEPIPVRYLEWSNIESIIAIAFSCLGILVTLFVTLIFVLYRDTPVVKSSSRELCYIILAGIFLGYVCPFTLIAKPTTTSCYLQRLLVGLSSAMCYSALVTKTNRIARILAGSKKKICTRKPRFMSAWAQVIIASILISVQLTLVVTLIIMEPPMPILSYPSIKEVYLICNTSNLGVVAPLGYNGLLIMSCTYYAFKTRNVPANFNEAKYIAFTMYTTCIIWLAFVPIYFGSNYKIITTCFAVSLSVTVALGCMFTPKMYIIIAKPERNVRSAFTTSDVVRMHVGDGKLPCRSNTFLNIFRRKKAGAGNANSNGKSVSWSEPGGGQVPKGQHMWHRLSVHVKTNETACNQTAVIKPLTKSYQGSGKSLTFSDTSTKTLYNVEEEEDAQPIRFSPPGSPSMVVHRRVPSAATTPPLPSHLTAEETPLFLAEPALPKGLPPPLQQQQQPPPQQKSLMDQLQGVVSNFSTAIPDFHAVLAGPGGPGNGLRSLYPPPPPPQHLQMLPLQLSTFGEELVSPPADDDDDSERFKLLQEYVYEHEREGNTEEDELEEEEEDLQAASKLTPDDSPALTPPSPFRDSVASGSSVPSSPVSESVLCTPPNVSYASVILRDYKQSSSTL

[4] = target: Metabotropic glutamate receptor 2 (Homo sapiens) (UniProt Q14416); experiment: Negative allosteric modulation of mGluR2 (unknown origin) expressed in HEK293 cells co-expressing Gqi9 G-protein assessed as inhibition of glutamate-induced Ca2+ release at 50 uM by fluorescence assay; format: functional, cell-based; how it was run: as §3
Metabotropic glutamate receptor 2 (Homo sapiens), sequence (Q14416 19-872 limits assumed): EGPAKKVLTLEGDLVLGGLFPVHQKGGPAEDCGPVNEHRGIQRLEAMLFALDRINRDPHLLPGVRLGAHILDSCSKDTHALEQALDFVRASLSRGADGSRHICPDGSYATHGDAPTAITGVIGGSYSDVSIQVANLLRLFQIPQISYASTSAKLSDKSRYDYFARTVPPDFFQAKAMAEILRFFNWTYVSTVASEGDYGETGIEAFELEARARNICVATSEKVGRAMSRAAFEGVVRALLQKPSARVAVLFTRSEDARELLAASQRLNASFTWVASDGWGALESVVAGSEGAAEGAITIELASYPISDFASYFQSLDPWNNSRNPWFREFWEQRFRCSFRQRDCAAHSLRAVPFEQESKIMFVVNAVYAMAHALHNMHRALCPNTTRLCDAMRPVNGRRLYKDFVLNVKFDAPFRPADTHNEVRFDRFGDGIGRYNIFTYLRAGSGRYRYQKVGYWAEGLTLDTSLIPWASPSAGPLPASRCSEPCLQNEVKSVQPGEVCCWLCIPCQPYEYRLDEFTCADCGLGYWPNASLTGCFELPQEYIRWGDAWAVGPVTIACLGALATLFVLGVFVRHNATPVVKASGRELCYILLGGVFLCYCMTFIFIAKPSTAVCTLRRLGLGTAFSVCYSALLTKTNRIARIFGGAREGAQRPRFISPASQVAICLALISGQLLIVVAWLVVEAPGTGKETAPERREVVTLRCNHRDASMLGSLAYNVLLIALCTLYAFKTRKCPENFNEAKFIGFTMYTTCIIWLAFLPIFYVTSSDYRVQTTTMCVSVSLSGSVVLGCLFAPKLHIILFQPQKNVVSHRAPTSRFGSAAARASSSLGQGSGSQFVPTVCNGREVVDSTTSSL

[5] = target: Metabotropic glutamate receptor 5 (Homo sapiens) (UniProt P41594); experiment: Negative allosteric modulation of mGluR5 (unknown origin) expressed in HEK293 cells assessed as inhibition of glutamate-induced Ca2+ release at 50 uM by fluorescence assay; format: functional, cell-based; how it was run: as §3
Metabotropic glutamate receptor 5 (Homo sapiens), sequence (P41594 21-1212 limits assumed): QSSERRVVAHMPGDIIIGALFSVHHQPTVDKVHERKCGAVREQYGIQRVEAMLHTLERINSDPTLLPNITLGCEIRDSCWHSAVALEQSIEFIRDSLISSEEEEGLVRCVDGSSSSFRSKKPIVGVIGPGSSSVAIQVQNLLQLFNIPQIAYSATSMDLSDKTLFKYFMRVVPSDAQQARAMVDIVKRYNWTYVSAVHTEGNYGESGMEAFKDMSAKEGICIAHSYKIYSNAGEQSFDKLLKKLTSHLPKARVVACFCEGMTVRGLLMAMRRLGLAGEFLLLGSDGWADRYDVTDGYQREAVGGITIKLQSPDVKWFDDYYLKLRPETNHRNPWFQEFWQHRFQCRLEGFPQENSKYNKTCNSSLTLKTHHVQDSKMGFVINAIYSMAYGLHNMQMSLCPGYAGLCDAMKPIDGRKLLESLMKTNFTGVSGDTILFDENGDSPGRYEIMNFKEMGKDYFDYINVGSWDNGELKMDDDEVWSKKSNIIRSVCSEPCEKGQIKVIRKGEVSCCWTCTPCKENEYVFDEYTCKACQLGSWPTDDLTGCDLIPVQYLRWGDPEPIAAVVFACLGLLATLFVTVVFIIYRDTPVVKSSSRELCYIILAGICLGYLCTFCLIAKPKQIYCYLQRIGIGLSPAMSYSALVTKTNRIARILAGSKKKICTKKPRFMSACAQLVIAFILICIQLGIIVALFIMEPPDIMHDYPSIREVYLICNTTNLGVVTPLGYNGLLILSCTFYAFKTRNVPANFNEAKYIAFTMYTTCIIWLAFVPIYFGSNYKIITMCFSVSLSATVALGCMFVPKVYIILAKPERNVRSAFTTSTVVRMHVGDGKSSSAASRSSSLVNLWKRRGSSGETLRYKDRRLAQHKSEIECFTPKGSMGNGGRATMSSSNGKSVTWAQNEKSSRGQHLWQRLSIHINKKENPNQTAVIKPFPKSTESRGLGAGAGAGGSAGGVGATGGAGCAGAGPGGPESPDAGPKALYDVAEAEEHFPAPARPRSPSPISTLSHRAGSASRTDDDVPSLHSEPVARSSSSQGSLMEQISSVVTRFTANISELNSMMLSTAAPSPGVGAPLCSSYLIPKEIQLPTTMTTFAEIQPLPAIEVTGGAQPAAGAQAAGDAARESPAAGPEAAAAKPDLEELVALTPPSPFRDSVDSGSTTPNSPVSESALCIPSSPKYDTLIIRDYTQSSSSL

[6] = target: T1, GABA-B receptor (Homo sapiens); experiment: Displacement of [3H]CGP54626 from recombinant HA-tagged GB1 subunit/Flag-tagged GB2 subunit receptor (unknown origin) expressed in CHO cells up to 100 uM by scintillation proximity assay; format: cell-based

| inhibition [1] | IC50 (GABA-B receptor) | inhibition [2] | inhibition [3] | inhibition [4] | inhibition [5] | inhibition [6] | SMILES | inhibition (HEK293) |
| --- | --- | --- | --- | --- | --- | --- | --- | --- |
| – | – | – | – | – | – | – | COC(O)CC(O)c1cc(C(C)(C)C)c(O)c(C(C)(C)C)c1 (stereo not given) | inactive |
| Dose-dependent effect | 21.3 µM | – | – | – | – | – | CC(C)(C)c1cc(/C=C/C=O)cc(C(C)(C)C)c1O | – |
| Dose-dependent effect | 37.9 µM | Active | inactive | inactive | inactive | inactive | CC(C)(C)c1cc(/C=C/C(=O)C(=O)O)cc(C(C)(C)C)c1O | – |
